How the values were obtained:
Type in all cases: functional
Candida parapsilosis [1] = test: Antimicrobial activity against Candida parapsilosis in silicone disk biofilm at 3 mg/ml after 60 mins
Summary of the method: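 Silicone disks were preconditioned in human plasma for 24 h at 37°C with shaking. They were then colonized 24 h with C. parapsilosis at 5.5 × 10^5 cells/ml in MHB and washed 30 min in saline. Disks were exposed 1 h at 37°C to drug or MHB, sonicated 5 min in saline, vortexed and plated on blood agar. 5–10 replicates; mean CFU/ml ± SD, capped at 5,000.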

Candida parapsilosis [2] = test: Antimicrobial activity against Candida parapsilosis in silicone disk biofilm at 3 mg/ml after 60 mins in drug assessed as 24 hr regrowth
Summary of the method: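 C. parapsilosis biofilm on plasma-coated silicone disks was exposed 1 h at 37°C to drug, then saline-washed and incubated overnight at 37°C in Trypticase soy broth. Disks were then sonicated 5 min in that broth and plated on sheep blood agar. 5–10 replicates; regrowth is given as mean CFU/ml ± SD, capped at 5,000.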

Staphylococcus aureus [3] = test: Antimicrobial activity against methicillin-resistant Staphylococcus aureus in silicone disk biofilm at 3 mg/ml after 60 mins in drug assessed as 24 hr regrowth
Summary of the method: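 MRSA biofilm on plasma-coated silicone disks (inoculum 5.5 × 10^5 cells/ml in MHB, 24 h, 37°C, shaking), saline-washed, then exposed to drug for 1 h at 37°C. Disks washed in saline, incubated overnight at 37°C in Trypticase soy broth, sonicated 5 min in that broth and plated on blood agar. 5–10 replicates. Mean CFU/ml, capped at 5,000.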

Staphylococcus aureus [4] = test: Antimicrobial activity against methicillin-resistant Staphylococcus aureus embedded in MRD biofilm model at 3 mg/ml after 15 mins in drug assessed as 24 hr regrowth
Summary of the method: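 MRSA biofilm grown on catheter segments in a modified Robbins device: 5% dextrose infusate at 2 × 10^5 CFU/ml, 60 ml/h for 8 h at 37°C, then 10 h incubation and a saline flush. Segments exposed to drug in broth for 15 min at 37°C, then reincubated 24 h at 37°C in Mueller-Hinton broth, scrape-sonicated and plated on blood agar. Mean CFU/ml, capped at 500.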

Candida parapsilosis [5] = test: Antimicrobial activity against Candida parapsilosis embedded in MRD biofilm at 3 mg/ml after 15 mins
Summary of the method: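 MRD catheter segments colonized by infusing C. parapsilosis-infected 5% dextrose (2 × 10^2 CFU/ml) at 60 ml/h for 8 h at 37°C, then incubated 10 h more and flushed with saline 2 h. Segments soaked 15 min at 37°C in drug in Mueller-Hinton broth (MHB alone as control). Then scrape-sonicated 5 min in Trypticase soy broth and plated on blood agar overnight. Mean CFU/ml ± SD reported, capped at 500.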

Staphylococcus aureus [6] = test: Antimicrobial activity against methicillin-resistant Staphylococcus aureus in silicone disk biofilm at 3 mg/ml after 60 mins
Summary of the method: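 Silicone disks preconditioned in human plasma for 24 h at 37°C with shaking, then shaken 24 h at 37°C with MRSA at 5.5 × 10^5 cells/ml in MHB. Disks washed 30 min in 0.9% saline, exposed to drug for 1 h at 37°C, sonicated 5 min in saline, vortexed and plated on blood agar overnight. 5–10 replicates. Mean CFU/ml, capped at 5,000.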

Staphylococcus aureus [7] = test: Antimicrobial activity against methicillin-resistant Staphylococcus aureus embedded in MRD biofilm model at 3 mg/ml after 15 mins
Summary of the method: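 MRSA clinical isolates from catheter-related bacteremia. Infusate of 2 × 10^5 CFU/ml in 5% dextrose water pumped through a modified Robbins device at 60 ml/h for 8 h at 37°C, then 10 h further incubation and a 2 h saline flush. Catheter segments soaked in drug in Mueller-Hinton broth for 15 min at 37°C, scrape-sonicated in TSB, plated on blood agar overnight. Mean CFU/ml, capped at 500.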

Candida parapsilosis [8] = test: Antimicrobial activity against Candida parapsilosis embedded in MRD biofilm at 3 mg/ml after 15 mins in drug assessed as 24 hr regrowth
Summary of the method: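 MRD C. parapsilosis-colonized segments were soaked 15 min at 37°C in drug in broth. A second set was reincubated 24 h at 37°C in Mueller-Hinton broth, scrape-sonicated and plated on sheep blood agar overnight. Regrowth is given as mean CFU/ml ± SD, capped at 500.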

In the case of `CN(C)c1ccc(O)c2c1C[C@H]1C[C@H]3[C@H](N(C)C)C(O)=C(C(N)=O)C(=O)[C@@]3(O)C(O)=C1C2=O` [MINOCYCLINE], the CFU/ml (Candida parapsilosis [1]) was 5000, the CFU/ml (Candida parapsilosis [2]) was 5000 and the CFU/ml (Staphylococcus aureus [3]) was 5000. It also gave a CFU/ml (Staphylococcus aureus [4]) of 308, a CFU/ml (Candida parapsilosis [5]) of 138 and a CFU/ml (Staphylococcus aureus [6]) of 5000. It also gave a CFU/ml (Staphylococcus aureus [7]) of 324 and a CFU/ml (Candida parapsilosis [8]) of 500.
